Hits are enriched below; roughly 1% of the tested compounds scored in any of these assays.
PREPL inh: inhibitors of human prolyl oligopeptidase-like enzyme PREPL; Q4J6C6; recombinant PREPL, fluorescence polarization activity-based probe; inhibition, % at 5.96 µM; hit rate 0.68% among 320,000; AID 2751;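 further: 0% = enzyme with DMSO and 100% = wells lacking enzyme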
Target sequence (Q4J6C6 whole entry, looked up): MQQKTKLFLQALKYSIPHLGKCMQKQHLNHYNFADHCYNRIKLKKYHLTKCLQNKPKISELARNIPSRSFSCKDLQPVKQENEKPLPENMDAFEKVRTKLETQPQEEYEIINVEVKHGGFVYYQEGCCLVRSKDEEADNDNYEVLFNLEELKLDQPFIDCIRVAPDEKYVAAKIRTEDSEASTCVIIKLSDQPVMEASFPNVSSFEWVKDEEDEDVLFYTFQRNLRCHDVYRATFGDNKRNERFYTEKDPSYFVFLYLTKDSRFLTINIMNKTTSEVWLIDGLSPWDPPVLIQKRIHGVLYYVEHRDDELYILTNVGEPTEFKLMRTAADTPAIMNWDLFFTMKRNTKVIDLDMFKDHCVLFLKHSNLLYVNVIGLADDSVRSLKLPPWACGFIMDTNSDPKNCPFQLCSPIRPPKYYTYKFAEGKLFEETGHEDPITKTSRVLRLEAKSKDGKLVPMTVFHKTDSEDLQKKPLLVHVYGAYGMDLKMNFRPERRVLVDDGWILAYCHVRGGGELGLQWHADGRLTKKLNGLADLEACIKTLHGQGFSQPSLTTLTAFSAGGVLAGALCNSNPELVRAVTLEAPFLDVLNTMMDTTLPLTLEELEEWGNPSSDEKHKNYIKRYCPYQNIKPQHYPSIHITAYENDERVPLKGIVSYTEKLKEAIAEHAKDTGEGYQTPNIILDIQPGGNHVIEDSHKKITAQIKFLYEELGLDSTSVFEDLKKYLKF
procasp3 activ: procaspase-3 (human) activation | AID 463141 | P42574 | recombinant procaspase-3 D3A, Ac-DEVD-pNA absorbance 405 nm | activation, % at 8.5 µM | hit rate 0.11% among 330,000;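 active means activation above the mean of all tested compounds plus 3 SD, cut at about 21% in these data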;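 further: 0% = DMSO alone and 100% = DMSO wells spiked with extra 5 µM PC-3 D3A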
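Test system: Procaspase-3 D3A mutant, all three cleavage aspartates alanine | Dosing: Single dose, 8.5 µM nominal compound, 0.8% DMSO | Schedule: 1 h preincubation, 2 h reaction | Technique: 405 nm absorbance of p-nitroaniline, reads at 0 and 120 min | Repeats: One well per compound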
procasp7 counter: activates human procaspase-7, counter-screen for procaspase-3 activators. recombinant procaspase-7, Ac-DEVD-pNA absorbance 405 nm; D23A/D198A/D206A triple mutant, cannot self-cleave; scale: DMSO 0, 5 µM enzyme 100. activation, % at 8.5 µM. hit rate 0.093% among 330,000. AID 463210. P55210;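 active means percent activation above the screen-wide mean plus 3 SD, cut at about 25% in these data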
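System: Uncleavable procaspase-7 mutant enzyme; Amount: 2 µM procaspase-7 mutant as dispensed; Schedule: 1 h compound preincubation, 2 h substrate cleavage, 25 °C; Measured by: 405 nm absorbance of p-nitroaniline; Evaluation: percent activation from buffer-corrected 0–120 min absorbance change; Control set: low DMSO alone, high DMSO plus 5 µM PC-7.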
LYPLA1 counter: counter-screen for PME1 inhibitors: inhibitors of human LYPLA1 | O75608 | recombinant LYPLA1, FP-Rh probe fluorescence polarization | inhibition, % at 5.9 µM | hit rate 0.16% among 320,000;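 active means inhibition above the mean of all tested compounds plus 3 SD, set per campaign, cut at about 14% in these data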;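 further: inhibitors block serine hydrolase probe labeling of LYPLA1 so polarization falls; 0% = enzyme with DMSO and 100% = wells lacking LYPLA1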
LYPLA2 inh: blocks human lysophospholipase 2, a PME1 counter-screen. recombinant LYPLA2, FP-Rh probe fluorescence polarization. hit rate 0.38% among 320,000. O95372. inhibition, % at 5.9 µM;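 active means inhibition above the screen-wide mean plus 3 SD, limit set per campaign, cut at about 26% in these data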;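 further: 0% = LYPLA2 with DMSO and 100% = wells lacking LYPLA2 enzyme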
PREPL inh cf: confirmation of human PREPL enzyme inhibitors. recombinant PREPL, fluorescence polarization activity probe. AID 2803. inhibition, % at 5.96 µM. shares compounds with PREPL inh. hit rate 67% among 2,000;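 further: 0% = protein with DMSO and 100% = wells lacking protein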
Active calls of the source: *; . = no result shown. Unless noted, no stated cut-off is given here; in the data, active means inhibition above about 43%; inactive means the rest.

SMILES	PREPL inh	procasp3 activ	procasp7 counter	LYPLA1 counter	LYPLA2 inh	PREPL inh cf
c1ccc(N2CCN(c3nc(-c4ccccn4)nc4ccccc34)CC2)cc1	83*	-5	1	3	2	79*
CCn1nc(NC(C)=O)c2cc3cccc(C)c3nc21	3	-11	-5	-3	-1	.
Cc1ccccc1CN(C)CC(=O)Nc1ccccc1Oc1ccccc1	5	1	-2	3	4	.
OCCCn1c(-c2ccccc2)csc1=Nc1ccccc1	12	-4	-4	2	2	.
O=C(O)c1ccc(Cl)c(NC(=O)C2CCCN2S(=O)(=O)c2cccc3nsnc23)c1 (stereo not given)	69*	-1	12	-3	-3	0
CCn1c2ccccc2c2nnc(SCc3ccccc3)nc21	4	10	7	-3	-3	.
CCCCNc1c(-c2ccc(SC(C)CC)cc2)nc2cnccn12 (stereo not given)	59*	-2	2	.	.	55*
COc1cccc(C2CC(c3ccc(Cl)cc3)n3nc(N)nc3N2)c1 (stereo not given)	41	-3	19	1	5	.
COc1cc(O)c(C(CCN2CCCC2)c2cc(OC)c(OC)c(OC)c2)c(OC)c1 (stereo not given)	45*	-4	-14	1	2	47*
C#CCOCCOCCOCCNc1nc(N2CCN(C(=O)CCCCCCCCCCNC(=O)[C@H](CCCCN)n3cc(CCO)nn3)CC2)nc(N2CCN(C(=O)CCCCCCCCCCNC(=O)[C@H](CCCCN)n3cc(C[C@@H](C)CC)nn3)CC2)n1	45*	-1	-3	-1	-4	55*
CSc1nsc(/C=C/Nc2ccc(F)cc2)c1C#N	8	0	-13	-5	-8	.
CCOC(=O)c1c(C)oc2c1C(=O)c1ccccc1C2=O	15	10	-15	1	4	.
CC[N+](CC)(CCCCS(=O)(=O)[O-])CCNP1(=O)C=C(c2ccccc2)OC(c2ccccc2)=C1	15	0	1	4	9	.
Cc1cc(C)cc(N(CCC#N)C(=O)COC(=O)CNC(=O)c2sc3ccccc3c2Cl)c1	43*	-10	8	-4	-2	40
O=C(COC(=O)Cc1ccc(S(=O)(=O)N2CCOCC2)s1)Nc1ccc([N+](=O)[O-])cc1	45*	-3	-8	-2	5	38
CCCCCCCCCCCCCCCC[N+](C)(C)CCN(Cc1ccc(OC)cc1)c1ncccn1	60*	-8	-2	-1	7	63*
Cc1ccc(C2CC(c3cccc(Cl)c3)n3nc(N)nc3N2)cc1 (stereo not given)	51*	1	6	-2	-9	51*
Cc1ccccc1Cn1c(=N)n(CC(O)c2ccco2)c2ccccc21 (stereo not given)	45*	10	9	5	6	43
CC[C@@H](C)[C@@H]1CN([C@@H](CN2CCC[C@H]2CN2C(N)=NC[C@H]2CC(C)C)C(C)C)C(=N)N1CCc1ccc(Cl)c(Cl)c1	47*	1	8	.	.	48*
CC[C@@H](C)[C@@H]1CN([C@@H](C)CN2CCC[C@H]2CN2C(N)=NC[C@H]2CC(C)C)C(=N)N1CCc1ccc(Cl)c(Cl)c1	53*	-2	-9	.	.	41
COc1ccc(CNC(=O)CN2C(=O)NC3(CCCCCC3)C2=O)cc1	8	1	4	.	.	.
Cc1ccsc1/C=N/Nc1nc2ccccc2s1	46*	7	-7	-2	0	55*
O=C(/C=C/N1CCOCC1)c1cc2ccccc2o1	-17	-7	-6	2	-1	.
Cc1ccc(C2CC(c3ccccc3C)n3nc(N)nc3N2)cc1 (stereo not given)	47*	9	-1	-1	0	48*
CCCc1ncc(CN2CCCC(C(=O)Nc3ccc(-c4cccc(OC)c4)cc3)C2)cn1 (stereo not given)	14	4	-8	0	15	.
OCC1(CCOc2ccccc2)CCN(Cc2ccccc2OC(F)F)CC1	-9	13	-5	3	1	.
